Source: PubChem BioAssay (several laboratories)
In the library only some 1.9% were active in any assay of this set; here they are far more common.
UCH37 DUB inh: inhibitors of human deubiquitinating enzyme UCH37 | Q9Y5K5 | purified proteasome/UCH37, Ub-AMC cleavage fluorescence | inhibition, % (test concentration not listed) | actives 0.33% (n = 330,000) | AID 588478;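 active = mean inhibition over replicate wells above about 20%, limit read from the data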;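 note: 0% = compound-free wells with enzyme and 100% = wells lacking proteasome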
Target sequence (Q9Y5K5 whole entry, looked up): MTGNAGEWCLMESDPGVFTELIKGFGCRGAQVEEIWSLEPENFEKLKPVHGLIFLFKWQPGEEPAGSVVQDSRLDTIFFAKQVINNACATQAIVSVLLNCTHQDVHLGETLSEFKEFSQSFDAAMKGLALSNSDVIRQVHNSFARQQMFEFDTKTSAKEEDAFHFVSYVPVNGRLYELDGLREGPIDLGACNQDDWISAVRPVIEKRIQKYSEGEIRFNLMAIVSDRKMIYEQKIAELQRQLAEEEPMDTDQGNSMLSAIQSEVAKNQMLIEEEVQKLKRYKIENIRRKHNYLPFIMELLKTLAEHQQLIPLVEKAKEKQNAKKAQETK
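Material: human UCH37 enzyme supplied as purified proteasome complex / Amount: 0.15 nM proteasome as dispensed / Buffer or medium: pH 7.4 Tris-HCl (50 mM) with ovalbumin, ATP-MgCl2, DTT / Times: preincubation 30 min, reaction 25 min, room temperature / Technique: AMC fluorescence from Ub-AMC cleavage, excitation 355 nm, emission 460 nm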
aDG glyco act: alpha-DG glycosylation activation | activation, % at 10 µM | Pro5-aDG cells, alpha-DG glycosylation AlphaScreen (IIH6); 0% Pro5, 100% B10-LARGE cell signal | actives 0.22% (n = 360,000);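 active = activation of at least 8% versus controls, or a plate z-score of at least 8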;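 note: Pro5 are CHO cells carrying HIG-tagged alpha-DG that lacks glycosylation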
Glyco luc inh: N-linked glycosylation inhibition | D54 ERlucT glycosylation luciferase reporter, 24 h; percent of 100 nM tunicamycin response | reporter increase, % at 12.5 µM | actives 0.23% (n = 360,000) | AID 588692;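 active = mean luciferase reporter signal, scaled so untreated is 0 and the glycosylation-blocking control 100, at or above a set limit in every replicate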;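 note: luciferase carries N-glycosylation sites so blocking glycosylation raises the light; 0% = median of neutral control wells and 100% = median of 100 nM tunicamycin wells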
MsrA inh: bovine MsrA inhibition | actives 0.75% (n = 360,000) | purified bovine MsrA, absorbance read-out | inhibition, % at 15.5 µM | AID 651718; in the data active = inhibition above about 4.5%;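 note: 0% = vehicle wells with enzyme and 100% = reference inhibitor wells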
Vif inh: blocks HIV Vif function. HEK293T cells, Vif self-association by quenched fluorescence, imaging, 24 h. inhibition, % at 7.49 µM. actives 0.35% (n = 340,000). AID 602346; in the data active = inhibition above about 50%, passing the limit was not always enough
MsrA act: activates bovine MsrA enzyme; activation, % at 10.6 µM; actives 0.3% (n = 360,000); purified bovine MsrA, absorbance read-out; in the data active = activation above about 7.5%;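 note: 0% = vehicle and 100% = reference activator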
MsrA activ conf: confirmation of bovine methionine sulfoxide reductase A activators; AID 602270; shares compounds with MsrA act; purified bovine MsrA, absorbance read-out; activation, % at 10.6 µM; actives 12% (n = 1,000); in the data active = activation above about 4%;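 note: enzyme coupled to thioredoxin and thioredoxin reductase with NADPH; 0% = vehicle wells and 100% = reference activator wells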
* hit, by the source's call.

Cc1cc(OCC(=O)Nc2nnc(C3CC3)s2)ccc1C(C)C was read as UCH37 DUB inh -1, aDG glyco act 0, Glyco luc inh 1, MsrA inh -1, Vif inh 0, MsrA act 11* and MsrA activ conf -2.
For O=C(CC1SC(=Nc2ccccc2)N(CCCO)C1=O)Nc1ccc(Cl)cc1 (configuration not stated) the results were UCH37 DUB inh 2, aDG glyco act 1, Glyco luc inh -2, Vif inh -5 and MsrA act -7.
For O=C(/C=C/c1ccco1)Nc1cccc(S(=O)(=O)N2CCOCC2)c1 the results were UCH37 DUB inh 5, aDG glyco act 0, Glyco luc inh 4, MsrA inh 2, Vif inh -13 and MsrA act -6.
For Cc1coc2c1C(=O)C(=O)c1c-2ccc2c1CCCC2(C)C the results were UCH37 DUB inh 7, aDG glyco act 1, Glyco luc inh -16, MsrA inh 1, Vif inh -5 and MsrA act -4.
CC(C)(C)c1cc(NC(=O)c2ccco2)n(-c2ccccc2)n1 was read as UCH37 DUB inh 0, aDG glyco act 0, Glyco luc inh -1, MsrA inh 1, Vif inh -3, MsrA act 16* and MsrA activ conf -1.
Screening COc1ccc(Nc2nc3cc(C)ccc3cc2C#N)c(OC)c1 returned UCH37 DUB inh -4, aDG glyco act 0, Glyco luc inh 19, MsrA inh 0, Vif inh 3 and MsrA act -1.
Screening Cc1cccc(NC(=O)Nc2ccc(Oc3c(F)c(F)c(F)c(F)c3F)cc2)c1 returned UCH37 DUB inh -2, aDG glyco act 0, Glyco luc inh -1, MsrA inh -1, Vif inh -2 and MsrA act -3.
Oc1ccc(C=NNC(=S)Nc2cccnc2)cc1 was read as UCH37 DUB inh 10.
For CC(CN(C)Cc1ccccc1)OC(=O)c1cccs1 (configuration not stated) the results were UCH37 DUB inh 1, aDG glyco act 0, Glyco luc inh -2, MsrA inh 0, Vif inh -1, MsrA act 8.4* and MsrA activ conf -2.
For c1ccc(-c2cc3c(N4CCOCC4)ncnc3s2)cc1 the results were UCH37 DUB inh -90, aDG glyco act 0, Glyco luc inh -6, MsrA inh 2, Vif inh -5, MsrA act 8.0* and MsrA activ conf -3.
For Cc1cccc(NC(=O)c2ccccc2NC(=O)c2ccccc2)n1 the results were UCH37 DUB inh -2, aDG glyco act 0, Glyco luc inh 1, MsrA inh 1, Vif inh -13, MsrA act 18* and MsrA activ conf 1.
`COc1ccc(N(CC(=O)NCc2cccnc2)S(=O)(=O)c2ccccc2)c(OC)c1` gave UCH37 DUB inh 2, aDG glyco act 0, Glyco luc inh 1, MsrA inh 0, Vif inh 17, MsrA act 13* and MsrA activ conf -1.
`Cc1cc(NS(=O)(=O)c2ccc(NC(=O)CCCC(=O)O)cc2)nc(C)n1` gave UCH37 DUB inh -2, aDG glyco act 0, Glyco luc inh 1, MsrA inh 0, Vif inh 7, MsrA act 8.2* and MsrA activ conf 0.
For S=c1nccc(-c2ccc(Cl)cc2)[nH]1 the results were UCH37 DUB inh 3, aDG glyco act 0, Glyco luc inh 2, MsrA inh 1, Vif inh 0, MsrA act 8.3* and MsrA activ conf 4.
Screening COC(=O)NN=Cc1cn(Cc2c(Cl)cccc2Cl)c2ccccc12 returned UCH37 DUB inh 4.
Screening CCOc1ccc(-c2nnc(NC3=NCCCCC3)o2)cc1 returned UCH37 DUB inh -2, aDG glyco act 0, Glyco luc inh -8, MsrA inh 1, Vif inh -10, MsrA act 10* and MsrA activ conf 0.
For CNC(=S)NN=Cc1c(C)c(C(=O)c2ccc(F)cc2)n2ccccc12 the results were UCH37 DUB inh 3.
For Cc1ccsc1C=NNC(=O)c1c[nH]c2ccccc12 the results were UCH37 DUB inh 8.
Screening Clc1ccc(Cn2nc(-c3ccccc3)nc2-c2ccccc2)cc1 returned UCH37 DUB inh 1, aDG glyco act 0, Glyco luc inh -1, MsrA inh 0, Vif inh 2, MsrA act 8.7* and MsrA activ conf 0.
Screening CC(C)c1ccc(C=NNC(=O)c2ccccc2Cl)cc1 returned UCH37 DUB inh 4.
Cc1ccc2c(c1)c(/C=C/c1cc[n+](C)cc1)c(C)n2C was read as aDG glyco act 0, Glyco luc inh 3, MsrA inh -1 and MsrA act -1.
